Calls of active or inactive are those of the source.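 Rule for the calls: active = fold change below 0.7, the computed hit cutoff; inactive = the rest.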
Each compound was assayed against Nuclear receptor ROR-gamma (Homo sapiens) (UniProt P51449) (assay: RORγ-driven luciferase suppression – cell-based, luminescence, single concentration, HEK293T GAL4-RORg, selectivity assay for RORA inverse agonist project, late-stage follow-up (AID 463147)). Conditions: HEK293T GAL4-RORg LBD luciferase reporter, 18-24 h; at 10 µM; active compounds read low.
Summary of the method: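 Material: transfected HEK293T, GAL4-RORγ LBD and UAS-luciferase reporter; incubation: 20 h compound exposure, cells replated 24 h post-transfection; dosing: single nominal concentration of 10 µM per compound; technique: luciferase luminescence from UAS reporter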

Sequence of Nuclear receptor ROR-gamma (Homo sapiens) (P51449 whole entry, looked up, the tested form may be a part): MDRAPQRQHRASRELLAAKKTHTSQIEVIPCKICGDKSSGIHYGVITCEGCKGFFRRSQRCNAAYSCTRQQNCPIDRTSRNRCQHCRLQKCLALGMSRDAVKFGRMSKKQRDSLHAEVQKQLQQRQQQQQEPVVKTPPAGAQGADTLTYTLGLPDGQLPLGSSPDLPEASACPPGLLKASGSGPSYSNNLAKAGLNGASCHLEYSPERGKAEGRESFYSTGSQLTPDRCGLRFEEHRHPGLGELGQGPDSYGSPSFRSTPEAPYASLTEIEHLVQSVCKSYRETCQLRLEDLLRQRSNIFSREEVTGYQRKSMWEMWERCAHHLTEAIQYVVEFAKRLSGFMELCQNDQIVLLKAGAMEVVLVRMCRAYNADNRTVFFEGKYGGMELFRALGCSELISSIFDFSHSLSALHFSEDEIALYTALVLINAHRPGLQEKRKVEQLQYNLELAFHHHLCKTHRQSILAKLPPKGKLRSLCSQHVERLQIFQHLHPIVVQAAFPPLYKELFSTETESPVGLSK

Q: `O=C(Nc1ccc(C(O)(C(F)(F)F)C(F)(F)F)cc1)c1ccc(F)cc1Cl` was tested. Which fold change did it give?
A: 0.974 (inactive)

Q: With `O=C(Nc1ccc(C(O)(C(F)(F)F)C(F)(F)F)cc1)c1c(F)cccc1F` as the compound, how does the fold change read?
A: 1.06 (inactive)

Q: How did the fold change turn out when `O=C(Nc1ccc(C(O)(C(F)(F)F)C(F)(F)F)cc1)c1ccc(Cl)cc1` was run?
A: 0.873 (inactive)

Q: Which fold change does the source give for `O=S(=O)(Nc1ccc(C(O)(C(F)(F)F)C(F)(F)F)cc1)c1cccs1` here?
A: 0.91 (inactive)

Q: How did the fold change turn out when `O=C(Nc1ccc(C(O)(C(F)(F)F)C(F)(F)F)cc1)c1ccc(F)cc1F` was run?
A: 1.23 (inactive)

Q: Which fold change does the source give for `O=C(Nc1ccc(C(O)(C(F)(F)F)C(F)(F)F)cc1)c1ccccc1C(F)(F)F` here?
A: 0.897 (inactive)

Reference: PubChem BioAssay AID463147 (The Scripps Research Institute Molecular Screening Center, 2010)
